Measured values taken from ChEMBL document CHEMBL4229417, “Design and synthesis of alkyl substituted pyridino[2,3-D]pyrimidine compounds as PI3Kα/mTOR dual inhibitors with improved pharmacokinetic properties and potent in vivo antitumor activity” (Bioorg Med Chem, 2018).
Active and inactive are the calls of the source. No cut-off for these calls is given here.

How the values were obtained:
[1] = tested on: PC-3; experiment: Antiproliferative activity against human PC3 cells assessed as reduction in cell viability after 48 hrs by CCK8 assay; assay type: functional, cell-based; conditions: PC-3, 48 h
Summary of the method: (§1)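 Cells were seeded at 5000/well and grown 24 h at 37 °C, 5% CO2. They were then exposed 48 h to compound diluted from DMSO into medium (final DMSO <0.4%). CCK-8 was added for 1 h and absorbance read at 540 nm. IC50 came from the viability vs concentration (nM) curve, in triplicate.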

[2] = tested on: MCF7; experiment: Antiproliferative activity against human MCF7 cells assessed as reduction in cell viability after 48 hrs by CCK8 assay; assay type: functional, cell-based; conditions: MCF7, 48 h; summary of the method: as §1
[3] = tested on: U-87 MG; experiment: Antiproliferative activity against human U87MG cells assessed as reduction in cell viability after 48 hrs by CCK8 assay; assay type: functional, cell-based, U-87MG ATCC; summary of the method: as §1
[4] = tested on: SK-OV-3; experiment: Antiproliferative activity against human SKOV3 cells assessed as reduction in cell viability after 48 hrs by CCK8 assay; assay type: functional, cell-based; conditions: SK-OV-3, 48 h; summary of the method: as §1
[5] = biological target: T1, Serine/threonine-protein kinase mTOR (Homo sapiens, UniProt P42345); experiment: Inhibition of mTOR (unknown origin) using ULight-4E-BP1 peptide substrate measured after 1 hr by Lance Ultra assay
Summary of the method: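 mTOR (10 nM final) was reacted with ULight-4E-BP1 peptide (50 nM final) and ATP in kinase buffer for 1 h at room temperature.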

[6] = biological target: T2, Phosphatidylinositol 4,5-bisphosphate 3-kinase catalytic subunit alpha isoform (Homo sapiens, UniProt P42336); experiment: Inhibition of PI3Kalpha (unknown origin) using PIP2 as substrate measured after 1 hr by Kinase-Glo luminescent assay
T2 sequence (P42336 whole entry, canonical isoform): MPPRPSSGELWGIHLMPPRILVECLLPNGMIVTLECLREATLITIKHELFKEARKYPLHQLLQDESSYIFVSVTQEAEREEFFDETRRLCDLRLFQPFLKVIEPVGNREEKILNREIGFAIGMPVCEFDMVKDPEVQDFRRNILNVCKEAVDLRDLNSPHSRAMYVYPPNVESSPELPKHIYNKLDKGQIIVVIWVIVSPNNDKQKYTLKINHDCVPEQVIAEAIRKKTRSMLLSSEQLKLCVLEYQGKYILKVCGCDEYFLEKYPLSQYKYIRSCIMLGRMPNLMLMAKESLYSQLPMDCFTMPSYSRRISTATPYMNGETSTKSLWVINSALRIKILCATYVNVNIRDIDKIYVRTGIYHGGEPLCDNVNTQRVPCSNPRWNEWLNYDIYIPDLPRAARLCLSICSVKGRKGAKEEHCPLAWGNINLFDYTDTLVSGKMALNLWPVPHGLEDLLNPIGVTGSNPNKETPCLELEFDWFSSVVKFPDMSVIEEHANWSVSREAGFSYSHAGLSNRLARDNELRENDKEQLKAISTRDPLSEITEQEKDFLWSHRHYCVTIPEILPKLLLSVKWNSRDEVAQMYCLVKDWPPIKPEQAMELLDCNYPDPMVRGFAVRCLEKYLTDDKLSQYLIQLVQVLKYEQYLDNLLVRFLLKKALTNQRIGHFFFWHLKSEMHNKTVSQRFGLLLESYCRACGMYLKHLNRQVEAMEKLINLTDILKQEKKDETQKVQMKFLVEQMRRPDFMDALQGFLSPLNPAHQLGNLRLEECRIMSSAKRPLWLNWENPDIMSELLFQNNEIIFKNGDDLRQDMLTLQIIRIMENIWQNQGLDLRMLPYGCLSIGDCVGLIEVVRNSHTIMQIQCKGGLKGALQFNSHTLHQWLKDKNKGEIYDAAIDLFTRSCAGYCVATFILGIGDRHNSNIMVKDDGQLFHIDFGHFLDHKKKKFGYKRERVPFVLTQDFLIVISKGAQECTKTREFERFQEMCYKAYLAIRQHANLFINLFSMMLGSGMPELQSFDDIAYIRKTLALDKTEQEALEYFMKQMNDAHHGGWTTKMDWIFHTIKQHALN

[7] = biological target: T2, Phosphatidylinositol 4,5-bisphosphate 3-kinase catalytic subunit alpha isoform; experiment: Inhibition of PI3Kalpha in human U87MG cells assessed as reduction in AKT phosphorylation at T308 residue at 2 nM after 24 hrs by Western blot analysis relative to control; assay type: cell-based
Summary of the method: (§2)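 U87MG cells were treated at indicated concentrations for 24 h at 37 °C, then lysed in RIPA with protease/phosphatase inhibitors and 1 mM PMSF. Lysates were run on SDS–PAGE and PVDF blots probed overnight at 4 °C for AKT, pAKT Ser473, pAKT Thr308, S6RP and pS6RP Ser235/236. HRP secondary was used with chemiluminescent detection.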

[8] = Cmax in Beagle dog at 1 mg/kg, po administered as single dose via gavage; assay type: ADME, organism-based, Canis lupus familiaris; parameters: dose 1 mg/kg, route oral; conditions: in vivo
Summary of the method: (§3)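 Three male Beagle dogs (9–10 months, 9–10 kg) given 1 mg/kg by oral gavage as a solution in physiological saline with 5% DMSO. Blood was drawn at 0.25–24 h and spun within 1 h (1000 × g, 4 °C, 15 min). Plasma was stored at -20 °C. t1/2 and AUC0–24 were obtained by model-independent analysis, and Cmax and MRT directly from the plasma concentration–time data.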

[9] = biological target: T1, Serine/threonine-protein kinase mTOR; experiment: Potency index, ratio of AZD8055 IC50 to test compound IC50 for mTOR (unknown origin)
[10] = Half life in Beagle dog at 1 mg/kg, po administered as single dose via gavage; assay type: ADME, organism-based, Canis lupus familiaris; conditions: in vivo; summary of the method: as §3
[11] = biological target: T2, Phosphatidylinositol 4,5-bisphosphate 3-kinase catalytic subunit alpha isoform; experiment: Inhibition of PI3Kalpha in human U87MG cells assessed as reduction in AKT phosphorylation at S473 residue at 20 to 200 nM after 24 hrs by Western blot analysis relative to control; assay type: cell-based; summary of the method: as §2
[12] = tested on: U-87 MG; experiment: Antitumor activity against human U87MG cells xenografted in Balb/c mouse assessed as tumor growth inhibition at 3 mg/kg, ig administered daily for 10 days relative to control; assay type: functional, U-87MG ATCC; conditions: po, 240 h, read-out: TGI
Summary of the method: (§4)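 Female BALB/c nude mice (6–7 weeks, 16–20 g, SPF, 5 groups of 5) were implanted subcutaneously with 5×10^6 U87MG cells. At 100–150 mm³ they were randomized and dosed intragastrically once daily for 10 days. Body weight was recorded twice every 3 days. Tumor volume was taken as V = 1/2ab² (a length, b width).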

[13] = Unbound clearance in pooled human liver microsomes at 50 uM pretreated for 5 mins followed by NADPH addition and measured after 120 mins by HPLC analysis; assay type: ADME, microsome; conditions: 2 h
Summary of the method: (§5)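 Pooled adult male and female human liver microsomes at 1 mg/mL in 0.1 M Tris-HCl pH 7.4, with test compound at 50 μM final. Mixtures were preincubated 5 min at 37 °C, then started with NADPH regenerating system. Reactions were stopped at 120 min with cold methanol, centrifuged, and analysed by HPLC.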

[14] = biological target: T2, Phosphatidylinositol 4,5-bisphosphate 3-kinase catalytic subunit alpha isoform; experiment: Inhibition of PI3Kalpha in human U87MG cells assessed as reduction in AKT phosphorylation at S473 residue at 2 nM after 24 hrs by Western blot analysis relative to control; assay type: cell-based; summary of the method: as §2
[15] = biological target: T2, Phosphatidylinositol 4,5-bisphosphate 3-kinase catalytic subunit alpha isoform; experiment: Potency index, ratio of AZD8055 IC50 to test compound IC50 for PI3Kalpha (unknown origin)
[16] = tested on: U-87 MG; experiment: Antitumor activity against human U87MG cells xenografted in Balb/c mouse assessed as tumor growth inhibition at 30 mg/kg, ig administered daily for 10 days relative to control; assay type: functional, U-87MG ATCC; conditions: po, 240 h, read-out: TGI; summary of the method: as §4
[17] = tested on: U-87 MG; experiment: Antitumor activity against human U87MG cells xenografted in Balb/c mouse assessed as tumor growth inhibition at 10 mg/kg, ig administered daily for 10 days relative to control; assay type: functional, U-87MG ATCC; conditions: po, 240 h, read-out: TGI; summary of the method: as §4
[18] = Half life in pooled human liver microsomes at 50 uM pretreated for 5 mins followed by NADPH addition and measured after 120 mins by HPLC analysis; assay type: ADME, microsome; summary of the method: as §5
[19] = Mean residence time in Beagle dog at 1 mg/kg, po administered as single dose via gavage; assay type: ADME, organism-based, Canis lupus familiaris; conditions: in vivo; summary of the method: as §3
[20] = biological target: T2, Phosphatidylinositol 4,5-bisphosphate 3-kinase catalytic subunit alpha isoform; experiment: Inhibition of PI3Kalpha in human U87MG cells assessed as reduction in AKT phosphorylation at T308 residue at 20 to 200 nM after 24 hrs by Western blot analysis relative to control; assay type: cell-based; summary of the method: as §2
[21] = biological target: T2, Phosphatidylinositol 4,5-bisphosphate 3-kinase catalytic subunit alpha isoform; experiment: Inhibition of PI3Kalpha in human U87MG cells assessed as reduction in S6 phosphorylation at Ser235/236 after 24 hrs by Western blot analysis; assay type: cell-based; summary of the method: as §2
[22] = tested on: SK-OV-3; experiment: Potency index, ratio of AZD8055 IC50 to test compound IC50 for human SKOV3 cells; assay type: functional
[23] = tested on: U-87 MG; experiment: Antitumor activity against human U87MG cells xenografted in ig dosed Balb/c mouse assessed as tumor growth inhibition administered daily for 10 days; assay type: functional, organism-based; conditions: U-87MG ATCC; summary of the method: as §4
[24] = tested on: Mus musculus; experiment: Toxicity in Balb/c mouse xenografted with human U87MG cells assessed as body weight loss at 3 to 30 mg/kg, ig administered daily for 10 days measured twice every 3 days during compound dosing; assay type: organism-based; conditions: in vivo, po; summary of the method: as §4
[25] = AUC (0 to 24 hrs) in Beagle dog at 1 mg/kg, po administered as single dose via gavage; assay type: ADME, organism-based, Canis lupus familiaris; parameters: time < 24 hr, dose 1 mg/kg, route oral; conditions: in vivo; summary of the method: as §3

| IC50 [1] | IC50 [2] | IC50 [3] | IC50 [4] | IC50 [5] | IC50 [6] | SMILES | also measured |
| --- | --- | --- | --- | --- | --- | --- | --- |
| > 1000 nM | > 1000 nM | 821 nM | 640 nM | 48 nM | 3200 nM | COc1ccc(-c2ccc3c(N4CCOCC4)nc(C(N)=O)nc3n2)cc1CO | – |
| 66 nM | 77.3 nM | 91.9 nM | 49.1 nM | 95 nM | > 10000 nM | COc1ccc(-c2ccc3c(N4CCOC[C@@H]4C)nc(C)nc3n2)cc1CO | – |
| 163 nM | 72 nM | 89.2 nM | 52.4 nM | 29 nM | > 10000 nM | COc1ccc(-c2ccc3c(N4CCOC[C@@H]4C)nc(CC(OC)OC)nc3n2)cc1CO | – |
| > 1000 nM | > 1000 nM | > 1000 nM | > 1000 nM | > 500 nM | > 10000 nM | COc1ccc(-c2ccc3c(N4CCOCC4)nc(C(CO)CO)nc3n2)cc1CO | – |
| 476 nM | 443 nM | 94.2 nM | 118 nM | 53 nM | > 10000 nM | COc1ccc(-c2ccc3c(N4CCOC[C@@H]4C)nc(C4CCOCC4)nc3n2)cc1CO | – |
| 23 nM | 6 nM | 3.2 nM | 7 nM | 2 nM | 400 nM | COc1ccc(-c2ccc3c(N4CCOC[C@@H]4C)nc(C(C)(C)C)nc3n2)cc1CO | inhibition [7]: Active; Cmax [8]: 288 ng/mL; Ratio IC50 [9]: 4; half-life [10]: 5.4 h; inhibition [11]: 100%; inhibition in vivo at 3 mg/kg [12]: 28%; CL free [13]: 28.1 µL/min/mg; inhibition [14]: Active; Ratio IC50 [15]: 10; inhibition in vivo at 30 mg/kg [16]: 83%; inhibition in vivo at 10 mg/kg [17]: 64%; half-life at 50 µM [18]: 0.515 h; MRT [19]: 4.3 h; inhibition [20]: 100%; inhibition [21]: Dose-dependent effect; Ratio IC50 [22]: 8; TGI [23]: Dose-dependent effect; Activity [24]: Non-Toxic; AUC(0-t) at 24 h [25]: 857 ng·h/mL |
| 66.6 nM | 186 nM | 90.3 nM | 54.5 nM | 88 nM | > 10000 nM | COc1ccc(-c2ccc3c(N4CCOCC4)nc(CC#N)nc3n2)cc1CO | – |
| 155 nM | 54 nM | 33.8 nM | 44.7 nM | 10 nM | 3000 nM | COc1ccc(-c2ccc3c(N4CCOC[C@@H]4C)nc(C(C)C)nc3n2)cc1CO | – |
| 110 nM | 31 nM | 32.5 nM | 58.6 nM | 72 nM | 1300 nM | CNC(=O)c1cccc(-c2ccc3c(N4CCOC[C@@H]4C)nc(C(C)(C)C)nc3n2)c1 | – |
| > 1000 nM | > 1000 nM | 920 nM | 660 nM | 32 nM | 2600 nM | COc1ccc(-c2ccc3c(N4CCOCC4)nc(C#N)nc3n2)cc1CO | – |
| > 1000 nM | > 1000 nM | > 1000 nM | > 1000 nM | > 500 nM | > 10000 nM | COc1ccc(-c2ccc3c(N4CCOCC4)nc(CS(C)(=O)=O)nc3n2)cc1CO | – |
| 36.7 nM | 27 nM | 21.2 nM | 55 nM | – | – | COc1ccc(-c2ccc3c(N4CCOC[C@@H]4C)nc(N4CCOC[C@@H]4C)nc3n2)cc1CO [AZD-8055] | Cmax [8]: 228 ng/mL; half-life [10]: 4.5 h; CL free [13]: 28.6 µL/min/mg; inhibition in vivo at 10 mg/kg [17]: 59%; half-life at 50 µM [18]: 0.35 h; MRT [19]: 3.1 h; AUC(0-t) at 24 h [25]: 787 ng·h/mL |
| > 1000 nM | > 1000 nM | > 1000 nM | > 1000 nM | 146 nM | > 10000 nM | COc1ccc(-c2ccc3c(N4CCOCC4)nc(CN)nc3n2)cc1CO | – |
| 212 nM | 225 nM | 85.5 nM | 125 nM | 30 nM | > 10000 nM | COc1ccc(-c2ccc3c(N4CCOC[C@@H]4C)nc(C4=CCOCC4)nc3n2)cc1CO | – |
